According to ChEMBL document CHEMBL1153919, “Pyrano[2,3-e]isoindol-2-ones, new angelicin heteroanalogues” (Bioorg Med Chem Lett, 2009):
The source made the active and inactive calls. The rule behind the calls is not given here.

Tests used:
[1] = Cytotoxicity against human NCTC-2544 cells after 72 hrs by MTT assay; type: cell-based; settings: NCTC-2544, 72 h
Jurkat [2] = test: Cytotoxicity against human Jurkat cells after 72 hrs by MTT assay; type: functional, cell-based
[3] = Phototoxicity against human NCTC-2544 cells exposed to irradiation with 2.5 J/cm'2 UVA light prior to 72 hrs drug exposure by MTT assay; type: cell-based; settings: NCTC-2544, light or radiation study
Summary of the method: (§1)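 Phototoxicity panel: NCTC-2544 keratinocytes, LoVo adenocarcinoma, K562 and Jurkat leukemia cells. Cells with compound received UVA at 2.5 or 3.75 J/cm2. Cell growth was measured by MTT after 72 h of exposure. IC50 is the concentration inhibiting growth by 50%.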

LoVo [4] = test: Cytotoxicity against human LoVo cells after 72 hrs by MTT assay; type: functional, cell-based
K562 [5] = test: Cytotoxicity against human K562 cells after 72 hrs by MTT assay; type: functional, cell-based; settings: K562, 72 h
LoVo [6] = test: Phototoxicity against human LoVo cells exposed to irradiation with 2.5 J/cm'2 UVA light prior to 72 hrs drug exposure by MTT assay; type: functional, cell-based; settings: light or radiation study; summary of the method: as §1
Jurkat [7] = test: Phototoxicity against human Jurkat cells exposed to irradiation with 2.5 J/cm'2 UVA light prior to 72 hrs drug exposure by MTT assay; type: functional, cell-based; settings: light or radiation study; summary of the method: as §1
LoVo [8] = test: Phototoxicity against human LoVo cells exposed to irradiation with 3.75 J/cm'2 UVA light prior to 72 hrs drug exposure by MTT assay; type: functional, cell-based; settings: light or radiation study; summary of the method: as §1
K562 [9] = test: Phototoxicity against human K562 cells exposed to irradiation with 2.5 J/cm'2 UVA light prior to 72 hrs drug exposure by MTT assay; type: functional, cell-based; settings: K562, light or radiation study; summary of the method: as §1
[10] = Phototoxicity against human NCTC-2544 cells exposed to irradiation with 3.75 J/cm'2 UVA light prior to 72 hrs drug exposure by MTT assay; type: cell-based; settings: NCTC-2544, light or radiation study; summary of the method: as §1
K562 [11] = test: Phototoxicity against human K562 cells exposed to irradiation with 3.75 J/cm'2 UVA light prior to 72 hrs drug exposure by MTT assay; type: functional, cell-based; settings: K562, light or radiation study; summary of the method: as §1
Jurkat [12] = test: Phototoxicity against human Jurkat cells exposed to irradiation with 3.75 J/cm'2 UVA light prior to 72 hrs drug exposure by MTT assay; type: functional, cell-based; settings: light or radiation study; summary of the method: as §1
Jurkat [13] = test: Cell cycle arrest in 2.5 J/cm'2 UVA light irradiated human Jurkat cells assessed as accumulation at G1 phase at 5 uM after 24 hrs by DNA cytometry; type: functional
Summary of the method: (§2)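 Jurkat (T-cell leukemia) cells were UVA-irradiated at 2.5 J/cm2 in the presence of 5 µM compound. DNA content was analysed by flow cytometry 24 h after irradiation. Controls were non-irradiated cells and cells irradiated without compound. A representative experiment is shown, repeated two times.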

Jurkat [14] = test: Induction of lipid peroxidation in 2.5 J/cm'2 UVA light irradiated human Jurkat cells at 10 uM by TBARS test; type: functional, cell-based
Jurkat [15] = test: Induction of lipid peroxidation in 2.5 J/cm'2 UVA light irradiated human Jurkat cells at 20 uM by TBARS test; type: functional, cell-based
Jurkat [16] = test: Induction of lipid peroxidation in 2.5 J/cm'2 UVA light irradiated human Jurkat cells at 5 uM by TBARS test; type: functional, cell-based
Jurkat [17] = test: Cell cycle arrest in 2.5 J/cm'2 UVA light irradiated human Jurkat cells assessed as accumulation at subG1 phase at 5 uM after 24 hrs by DNA cytometry; type: functional; summary of the method: as §2
Jurkat [18] = test: Cell cycle arrest in 2.5 J/cm'2 UVA light irradiated human Jurkat cells assessed as accumulation at S phase at 5 uM after 24 hrs by DNA cytometry; type: functional; summary of the method: as §2
Jurkat [19] = test: Cell cycle arrest in 2.5 J/cm'2 UVA light irradiated human Jurkat cells assessed as accumulation at G2/M phase at 5 uM after 24 hrs by DNA cytometry; type: functional; summary of the method: as §2

SMILES	IC50 [1]	IC50 (Jurkat [2])	IC50 [3]	IC50 (LoVo [4])	IC50 (K562 [5])	IC50 (LoVo [6])	IC50 (Jurkat [7])	IC50 (LoVo [8])	IC50 (K562 [9])	IC50 [10]	IC50 (K562 [11])	IC50 (Jurkat [12])	Activity (Jurkat [13])	Activity (Jurkat [14])	Activity (Jurkat [15])	Activity (Jurkat [16])	Activity (Jurkat [17])	Activity (Jurkat [18])	Activity (Jurkat [19])
COc1c2occc2cc2ccc(=O)oc12 [METHOXSALEN]	> 20 µM	> 20 µM	5.5 µM	> 20 µM	> 20 µM	–	–	–	–	–	–	–	–	–	–	–	–	–	–
CCOC(=O)c1cc2c(oc1=O)-c1c(cn(Cc3ccccc3)c1C)CC2	> 20 µM	> 20 µM	> 20 µM	> 20 µM	> 20 µM	> 20 µM	> 20 µM	> 20 µM	> 20 µM	> 20 µM	> 20 µM	> 20 µM	–	–	–	–	–	–	–
O=c1ccc2c(o1)-c1cn(Cc3ccccc3)cc1CC2	> 20 µM	> 20 µM	> 20 µM	> 20 µM	> 20 µM	> 20 µM	> 20 µM	> 20 µM	> 20 µM	> 20 µM	> 20 µM	> 20 µM	–	–	–	–	–	–	–
Cn1cc2c(c1)-c1oc(=O)c(C(=O)O)cc1CC2	> 20 µM	> 20 µM	> 20 µM	> 20 µM	> 20 µM	> 20 µM	> 20 µM	> 20 µM	> 20 µM	> 20 µM	> 20 µM	> 20 µM	–	–	–	–	–	–	–
CCOC(=O)c1c2c(c(C)n1Cc1ccc(C)cc1)-c1oc(=O)c(C(=O)OC)cc1CC2	> 20 µM	> 20 µM	> 20 µM	> 20 µM	> 20 µM	> 20 µM	> 20 µM	> 20 µM	> 20 µM	> 20 µM	16.6 µM	17.8 µM	–	–	–	–	–	–	–
Cn1cc2c(c1)-c1oc(=O)ccc1CC2	> 20 µM	> 20 µM	> 20 µM	> 20 µM	> 20 µM	> 20 µM	> 20 µM	> 20 µM	> 20 µM	> 20 µM	> 20 µM	> 20 µM	–	–	–	–	–	–	–
CCOC(=O)c1cc2c(oc1=O)-c1c(c(C(=O)OCC)n(Cc3ccccc3)c1C)CC2	> 20 µM	> 20 µM	14.6 µM	> 20 µM	> 20 µM	10.5 µM	8.2 µM	9.6 µM	7.5 µM	10.9 µM	7.3 µM	7.2 µM	44.7%	Active	Active	Active	17.2%	37.6%	17.7%
CCOC(=O)c1cc2ccc3c(C(=O)OCC)n(C)c(C)c3c2oc1=O	> 20 µM	> 20 µM	> 20 µM	> 20 µM	> 20 µM	16.2 µM	> 20 µM	6.7 µM	> 20 µM	> 20 µM	> 20 µM	> 20 µM	–	–	–	–	–	–	–
CCOC(=O)c1cc2c(oc1=O)-c1c(c(C(=O)OCC)n(C)c1C)CC2	> 20 µM	> 20 µM	> 20 µM	> 20 µM	> 20 µM	> 20 µM	15.4 µM	11.1 µM	13.9 µM	> 20 µM	13.1 µM	15.2 µM	–	–	–	–	–	–	–
